High-throughput results: PubChem, The Scripps Research Institute Molecular Screening Center
An excerpt weighted towards active compounds, which were near 2.3% of everything screened.
V1R ag counter = activates human V1a receptor in oxytocin agonist counter-screen. 320,000 tested, 0.25% active. activation, % at 3 µM. CHO-V1R cells, Fluo-8 calcium fluorescence, agonist mode; 0% DMSO, 100% 3 nM vasopressin. AID 2797;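 active = activation above the mean activation of all tested compounds plus 3 SD, per screening run, cut at about 20% in these data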;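 also: signal is peak over basal fluorescence ratio across a 100 second FLIPR read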
OXTR ag = human OXTR agonism. P30559. CHO-OTR cells, Fluo-8 calcium fluorescence; normalized: DMSO 0%, oxytocin 100%. activation, % at 3 µM. 320,000 tested, 0.32% active. AID 2435;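 active = activation above the mean of all tested compounds plus 3 SD, cutoff set per screening run, cut at about 20% in these data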;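 also: peak over basal fluorescence ratio from a 100 s FLIPR kinetic read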
TAAR1 ag = agonists of human TAAR1 | CHO RD-HGA16 TAAR1, Fluo-8 calcium fluorescence; vehicle wells 0%, saturating PEA agonist 100% | activation, % at 3 µM | 360,000 tested, 0.99% active | AID 624467 | Q96RJ0;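 active = activation above the mean activation of all test compounds in the run plus 3 SD, cut at about 38% in these data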
Target sequence (Q96RJ0 whole entry, looked up): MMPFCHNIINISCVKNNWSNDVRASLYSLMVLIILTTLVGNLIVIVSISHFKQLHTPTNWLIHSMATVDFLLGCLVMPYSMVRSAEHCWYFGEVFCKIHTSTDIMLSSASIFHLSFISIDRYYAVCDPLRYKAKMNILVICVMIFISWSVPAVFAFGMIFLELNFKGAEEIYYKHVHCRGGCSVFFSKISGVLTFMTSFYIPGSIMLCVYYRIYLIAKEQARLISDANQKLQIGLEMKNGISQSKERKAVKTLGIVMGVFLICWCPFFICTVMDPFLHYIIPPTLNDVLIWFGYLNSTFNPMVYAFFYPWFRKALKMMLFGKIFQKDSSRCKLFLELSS
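System: CHO-derived RD-HGA16 cells with stable Gα16 and human TAAR1. Times: 17-24 h plating, Fluo-8 75 min 37 °C, 30 min RT. Measured by: calcium-sensitive Fluo-8 signal, excitation 470-495, emission 515-575 nm. Read-out basis: % activation relative to PEA EC100 response. Control set: DMSO and PEA EC100. Repeats: no replicates (n 1).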
TAAR1 antagonist = antagonists of human TAAR1; 360,000 tested, 1.5% active; inhibition, % at 3 µM; CHO RD-HGA16 TAAR1, Fluo-8 calcium fluorescence, antagonist; Q96RJ0;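 active = inhibition above a per-plate cutoff, the mean inhibition of test compounds on that plate plus 3 SD, cut at about 49% in these data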;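 also: 0% = DMSO plus EC80 beta-PEA response and 100% = DMSO alone without agonist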
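Material: RD-HGA16 CHO cells with stable hTAAR1 and Gα16; Dosing: single nominal final test compound concentration of 3 µM; Schedule: seeding 17-24 h prior, 75-min 37 °C, 30-min RT dye loading; Detection: kinetic Fluo-8 calcium fluorescence measurement; Measure: % inhibition from peak post-agonist over basal fluorescence ratio; Benchmarks: vehicle and agonist controls.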
OXTR potentiate = human OXTR potentiation; CHO-OTR cells, Fluo-8 calcium fluorescence, potentiator mode; 0% = oxytocin EC15, 100% = EC100; activation, % at 3 µM; AID 2445; 320,000 tested, 0.061% active;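 active = activation above that plate's cutoff, the mean activation of tested compounds plus 3 SD, cut at about 6.6% in these data, passing the limit was not always enough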;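 also: 100% uses oxytocin at 75 nM as the full agonist control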
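Measured by – Fluo-8 calcium dye fluorescence · Test system – human OTR in CHO cells · Dosing – one concentration, 3.0 µM compound · Controls – EC15 oxytocin alone as 0%, 75 nM oxytocin as 100% · Evaluation – normalized max/min fluorescence ratio, % activation · Timing – 6 min pre-incubation, 100 s read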
nonsel antag count = nonselective antagonist in TAAR1 antagonist counter-screen. shares compounds with TAAR1 antagonist. counterscreen cell line, calcium fluorescence, antagonist mode. inhibition, % at 3 µM. 2,400 tested, 77% active. AID 651780; in the data active = inhibition above about 22%;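 also: CHO-Ga16 host cells stimulated with ATP at an EC80 level; 0% = agonist EC80 plus vehicle and 100% = vehicle without agonist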
TAAR1 antag conf = human TAAR1 antagonism, confirmed; TAAR1-expressing cells, fluorescence antagonist read-out; shares compounds with TAAR1 antagonist; inhibition, % at 3 µM; 2,400 tested, 40% active; AID 651785; in the data active = inhibition above about 49%;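 also: CHO-Ga16 host cells challenged with agonist PEA near its EC80; 0% = agonist at EC80 plus vehicle and 100% = vehicle with no agonist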
Ga16 nonsel ag = nonselective Ga16 agonism, counter-screen. shares compounds with TAAR1 antagonist. Ga16-expressing cells, calcium fluorescence, agonist counterscreen. activation, % at 3 µM. 2,400 tested, 18% active; in the data active = activation above about 12%;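 also: 0% = vehicle wells and 100% = saturating stimulus response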
TAAR1 ag counter = TAAR1 agonism, antagonist counter-screen; shares compounds with TAAR1 antagonist; hTAAR1 cell line, fluorescence activation, agonist mode; activation, % at 3 µM; 2,400 tested, 2% active; AID 651955; in the data active = activation above about 37%;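 also: CHO cells stably expressing TAAR1 with calcium dye readout; 0% = DMSO vehicle and 100% = full agonist response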
* hit, by the source's call; / = not tested or not shown.

SMILES	V1R ag counter	OXTR ag	TAAR1 ag	TAAR1 antagonist	OXTR potentiate	nonsel antag count	TAAR1 antag conf	Ga16 nonsel ag	TAAR1 ag counter
COc1ccccc1N(CC(=O)NCCSCc1ccccc1)S(=O)(=O)c1ccc(C)cc1	3	2	-1	47	-14	/	/	/	/
Cc1ccccc1-c1nc(C(=O)NCC2CCCO2)cc2c1[nH]c1ccccc12 (centres undefined)	0	-1	0	55*	-2	28*	37	5	0
Cc1ccc(OCCn2cnc3cc([N+](=O)[O-])ccc3c2=O)cc1	0	-2	11	78*	-9	31*	51*	9	7
Cc1ccc(C)c(C(=O)CN2C(=O)NC3(CCCCCC3)C2=O)c1	/	/	-1	-17	/	/	/	/	/
Cc1ccccc1CSCCC(=O)NCCC1=CCCCC1	-1	-1	7	53*	-11	8	39	3	5
CC(C)(C)n1nnnc1C(c1ccccc1)N1CCN(C(=O)C2CCCO2)CC1 (centres undefined)	/	/	1	-13	/	/	/	/	/
C=CCNc1nnc(Cc2ccc(F)cc2)c(=O)[nH]1	0	0	2	-15	-5	/	/	/	/
Cc1nc(NCCc2cnc[nH]2)c2oc3ccccc3c2n1	0	0	17	-8	1	/	/	/	/
COc1cc(O)c(CC=C(C)C)c(O)c1C(=O)CCc1ccc(O)cc1	5	14	26	89*	-8	44*	61*	16*	23
O=C(CN1C(=O)C2CC=CCC2C1=O)Nc1nc(-c2ccc(F)c(F)c2)cs1 (centres undefined)	4	4	27	73*	-8	31*	55*	14*	19
CC(=O)c1c(COC(=O)c2cccc(C)c2)nc2ccccc2[n+]1[O-]	4	0	8	50*	-14	28*	38	8	7
COc1cccc(C(=O)Nc2cccc(-c3nnc(-c4ccccc4)o3)c2)c1	2	0	9	74*	-13	23*	56*	7	10
O=C(NCCCNC(=O)c1ccccn1)c1ccc(Br)cc1	-1	-1	-1	-17	-8	/	/	/	/
CCOC(=O)c1cc(-c2ccccc2)nc2c1c(C)nn2-c1ccccn1	-1	-3	16	53*	-15	22*	28	8	14
COCc1ccc(-c2c(-c3ccsc3)sc3ccccc23)cc1	1	2	7	-23	-3	/	/	/	/
Cc1ccc(-c2c(C(=O)N/N=C/c3cccc(Cl)c3)nnn2-c2nonc2N)cc1	1	2	4	35	-12	/	/	/	/
CCN(CC)S(=O)(=O)c1ccc(N2CCOCC2)c(NS(=O)(=O)c2cc(C(C)(C)C)ccc2C)c1	1	-2	-1	-13	-17	/	/	/	/
CCOC(=O)Cc1cc(=O)[nH]n(-c2ccccc2)c1=O	/	/	6	-16	/	/	/	/	/
C=C(C)C(O)CC/C(C)=C/Cc1c(O)ccc(C(=O)/C=C/c2ccc(O)cc2)c1O (centres undefined)	2	4	9	70*	-10	29*	29	7	7
CCCCCC1C(=O)C[C@@H]2CCN3C(=O)CCC[C@H]1[C@H]23 (some centres undefined)	/	/	1	-1	/	/	/	/	/
COC(=O)[C@]12C[C@H](CC(=O)NCCc3ccccc3OC)C(=O)N(Cc3ccc4c(c3)OCO4)C1=C[C@H](C(C)(C)C)O[C@@H]2C	/	/	15	2	/	/	/	/	/
CC(C(=O)NC(C)(C)C)N(C(=O)CS(=O)CC(=O)Nc1ccc(F)cc1)c1ccccc1F (centres undefined)	0	0	3	-2	-17	/	/	/	/
Cc1ccc(C(=O)Nc2cccc(C(=O)N/N=C/c3ccccc3F)c2)cc1	11	6	13	65*	-17	30*	48	8	3
